{"source": "ChEMBL document CHEMBL1140185", "about": "“Conjugated chitosan as a novel platform for oral delivery of paclitaxel” (J Med Chem, 2008)", "key": {"[1]": {"test_system": "Mus musculus", "assay": "Toxicity in human NCI-H358 cells xenografted NCR nu/nu mouse assessed as decrease in body weight at 10 mg/kg, iv", "type": "organism-based", "parameters": "dose 10 mg/kg, route intravenous", "conditions": "in vivo", "how_it_was_run": "(§1)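 Female athymic NCR nu/nu mice (20-25 g), inoculated sc with about 6 × 10^6 NCI-H358 cells. Dosing began at tumors ≥150 mm3: 10 mg/kg/day formulated PTX iv, or conjugate po, every other day for six doses. Saline and LMWC controls. Caliper volumes taken as (1/2)(L × W2), and body weight tracked. n = 8-12; Student's t-test.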"}, "[2]": {"test_system": "NCI-H358", "assay": "Antitumor activity against human NCI-H358 cells xenografted NCR nu/nu mouse assessed as suppression of tumor growth at 10 mg/kg, iv", "type": "functional", "how_it_was_run": "as §1"}, "[3]": {"test_system": "Mus musculus", "assay": "Bioavailability in ICR mouse at 10 mg/kg, iv", "type": "ADME, organism-based", "conditions": "in vivo", "how_it_was_run": "(§2)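 ICR mice (25-30 g). IV arm: 10 mg/kg PTX in cremophor EL/ethanol via tail vein. Oral arm: 5 or 10 mg PTX-equivalent/kg conjugate in 10% DMSO by gavage after a 12 h fast. Retro-orbital blood taken into sodium citrate and spun 800g for 20 min. Plasma extracted with ethyl acetate; free PTX measured by HPLC. Oral bioavailability is relative to 10 mg/kg IV. n = 5.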"}, "[4]": {"test_system": "NCI-H358", "assay": "Anticancer activity against human NCI-H358 cells by MTT assay", "type": "functional, cell-based"}, "[5]": {"assay": "Oral bioavailability in cyclosporine A pretreated ICR mouse", "type": "ADME, organism-based", "conditions": "in vivo, in the assay text read “in ICR mouse” for “in cyclosporine A pretreated ICR mouse”", "how_it_was_run": "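ICR mice (25-30 g) fasted 12 h, then gavaged with PTX or conjugate (PTX-equivalent). The oral solution included 15 mg/kg cyclosporine A where given. Retro-orbital blood spun at 3000g for 20 min; plasma PTX measured by HPLC. n = 4-5.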"}, "[6]": {"test_system": "MDA-MB-231", "assay": "Anticancer activity against human MDA-MB-231 cells by MTT assay"}, "[7]": {"assay": "Half life in ICR mouse at 10 mg/kg, iv", "type": "ADME, organism-based", "parameters": "dose 10 mg/kg, route intravenous", "conditions": "in vivo", "how_it_was_run": "as §2"}, "[8]": {"assay": "AUC (0 to 48 hrs) in ICR mouse at 10 mg/kg, iv", "type": "ADME, organism-based", "parameters": "time < 48 hr, dose 10 mg/kg, route intravenous", "conditions": "plasma", "how_it_was_run": "as §2"}, "[9]": {"test_system": "SK-OV-3", "assay": "Anticancer activity against human SKOV3 cells by MTT assay", "type": "functional, cell-based"}, "[10]": {"assay": "Drug uptake in tumor of iv dosed C57BL/6 mouse bearing mouse B16F10 cells after 30 mins", "type": "ADME, organism-based, C57BL6, Neoplasm, B16-F10", "conditions": "in vivo, 0.5 h"}}, "data": [{"smiles": "CC(=O)O[C@H]1C(=O)[C@@]2(C)[C@H]([C@H](OC(=O)c3ccccc3)[C@]3(O)C[C@H](OC(=O)[C@H](O)[C@@H](NC(=O)c4ccccc4)c4ccccc4)C(C)=C1C3(C)C)[C@]1(OC(C)=O)CO[C@@H]1C[C@@H]2O", "note": "[PACLITAXEL]", "values": [{"measurement": "Activity", "setting": "[1]", "result": "Toxic"}, {"measurement": "Activity", "setting": "[2]", "result": 80, "unit": "%"}, {"measurement": "F", "setting": "[3]", "result": 100, "unit": "%"}, {"measurement": "IC50", "setting": "[4]", "result": 3.8, "unit": "µg/mL"}, {"measurement": "bioavailability", "setting": "[5]", "result": 0.23, "unit": "%"}, {"measurement": "IC50", "setting": "[6]", "result": 3.9, "unit": "µg/mL"}, {"measurement": "half-life", "setting": "[7]", "result": 33.6, "unit": "min"}, {"measurement": "AUC(0-t) at 48 h", "setting": "[8]", "result": 35300, "unit": "ng·h/mL"}, {"measurement": "IC50", "setting": "[9]", "result": 4, "unit": "µg/mL"}, {"measurement": "Drug uptake", "setting": "[10]", "result": 0.5, "unit": "%"}]}]}
